Measurements reported in ChEMBL document CHEMBL4480406, “Discovery of an SSTR2-Targeting Maytansinoid Conjugate (PEN-221) with Potent Activity in Vitro and in Vivo” (J Med Chem, 2019).
Calls of active or inactive are those of the source. No cut-off for these calls is given here.

Assays:
[1] = target: T1, Somatostatin receptor type 2 (Homo sapiens, UniProt P30874); assay: Displacement of [125I]somatostatin from human SSTR2 expressed in CHO-K1 cell membranes after 240 mins
Summary of the method: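 Membranes from CHO-K1 cells stably expressing human SSTR2, prepared in modified HEPES pH 7.4. Nonspecific binding was defined with 1 µM somatostatin. Bound ligand was measured by filtration, 3 washes and counting. Six test concentrations were run, top 10 nM, in five-fold dilutions.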

NCI-H524 [2] = assay: Cytotoxicity in human NCI-H524 cells pre-incubated for 2 hrs followed by compound wash out and subsequently incubated for 70 hrs by Cell Titer Glo assay; assay type: functional, cell-based
Summary of the method: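 Cells were then spun, washed with fresh medium, resuspended and grown a further 70 h. Proliferation was read by CellTiter-Glo luminescence, and % inhibition calculated relative to vehicle. IC50 came from a four-parameter nonlinear fit.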

NCI-H524 [3] = assay: Cytotoxicity in human NCI-H524 cells pre-incubated for 2 hrs in presence of 100 uM octreotide followed by compound wash out and subsequently incubated for 70 hrs by Cell Titer Glo assay; assay type: functional, cell-based
Summary of the method: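 Octreotide receptor-blockade variant: NCI-H524 cells (5,000/well) were pretreated with octreotide acetate for 30 min, then given compound for 2 h in a ten-point three-fold series.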

NCI-H69 [4] = assay: Antitumor activity against human NCI-H69 cells xenografted in CrTac:NCr-Foxn1nu mouse assessed as tumor regression at 0.7 mg/kg, iv measured up to 20 days; assay type: functional, organism-based
Summary of the method: (§1)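 Female athymic nude mice were implanted subcutaneously in the right flank with 2.5 × 10^6 NCI-H69 cells in medium/Matrigel 1:1. At 150-250 mm3, animals were randomized into groups of 10. Dosing was by tail-vein injection in 10% propylene glycol in 5 mM citrate pH 4 on the indicated days. Caliper volumes were calculated as (w2 × l)/2 and reported as mean ± SEM.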

[5] = target: T1, Somatostatin receptor type 2; assay: Binding affinity to human SSTR2 expressed in CHO-K1 cells assessed as induction of SSTR2 internalization after 4 hrs by chemiluminescent assay; assay type: cell-based
[6] = Half life of the compound in phosphate buffer at 1 mM in presence of GSH by LC-MS/MS analysis; assay type: physicochemical; conditions: phosphate buffer with GSH
Summary of the method: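 Conjugate, added from a 1 mM methanol stock, was incubated in 5 mM GSH at 37 °C. Aliquots taken from 30 min to 6 h were quenched into N-ethyl maleimide in 1% ethanol, and remaining parent conjugate was measured by LC-MS/MS.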

[7] = Half life in Beagle dog at 0.1 mg/kg, iv; assay type: ADME, organism-based, Canis lupus familiaris; conditions: in vivo
[8] = Cmax in Beagle dog at 0.1 mg/kg, iv; assay type: ADME, organism-based, Canis lupus familiaris; design: dose 0.1 mg/kg, route intravenous; conditions: in vivo
[9] = AUC (0 to 6 hrs) in Beagle dog at 0.1 mg/kg, iv; assay type: ADME, organism-based, Canis lupus familiaris; design: dose 0.1 mg/kg, time < 6 hr, route intravenous; conditions: in vivo
[10] = Clearance in Beagle dog at 0.1 mg/kg, iv; assay type: ADME, organism-based, Canis lupus familiaris; conditions: in vivo
NCI-H69 [11] = assay: Antitumor activity against human NCI-H69 cells xenografted in CrTac:NCr-Foxn1nu mouse assessed as tumor regression at 2 mg/kg, iv measured up to 40 days; assay type: functional
Summary of the method: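 Female athymic nude mice were implanted subcutaneously in the right flank with 2.5 × 10^6 NCI-H69 cells (RPMI 1640/10% FBS culture) in media:Matrigel (1:1). At 150-250 mm3, mice were randomized into groups of 10. Compound in 10% propylene glycol in 5 mM citrate buffer (pH=4) was given by tail-vein i.v. injection on indicated days. Tumor volume was measured by calipers as (w2 × l)/2, reported as mean ± SEM.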

[12] = Toxicity in CrTac:NCr-Foxn1nu mouse xenografted with human NCI-H69 cells assessed as body weight loss at 2 mg/kg, iv measured up to 40 days; assay type: organism-based; conditions: in vivo, 960 h
[13] = target: Somatostatin receptor type 1 (Homo sapiens, UniProt P30872); assay: Displacement of [125I]somatostatin from human SSTR1 expressed in CHO-K1 cell membranes after 120 mins
[14] = target: Somatostatin receptor type 3 (Homo sapiens, UniProt P32745); assay: Displacement of [125I]somatostatin from human SSTR3 expressed in CHO-K1 cell membranes after 120 mins
[15] = target: Somatostatin receptor type 4 (Homo sapiens, UniProt P31391); assay: Displacement of [125I]somatostatin from human SSTR4 expressed in CHO-K1 cell membranes after 120 mins
[16] = target: T2, Somatostatin receptor type 5 (Homo sapiens, UniProt P35346); assay: Displacement of [125I]somatostatin from human SSTR5 expressed in CHO-K1 cell membranes after 120 mins
[17] = Apparent permeability from apical to basolateral side in human Caco2 cells; assay type: ADME, cell-based; conditions: Caco-2
[18] = Antitumor activity against human HCC33 cells xenografted in CrTac:NCr-Foxn1nu mouse assessed as tumor regression at 1 mg/kg, iv measured up to 16 days; assay type: functional
Summary of the method: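 Female athymic nude mice received subcutaneous right-flank implants in media:Matrigel (1:1): 2.5 × 10^6 HCC-33 cells (RPMI 1640/10% FBS) or 1 x 10^7 IMR-32 cells (EMEM/10% FBS). At 150-250 mm3, mice were randomized into groups of 10. Dosing was tail-vein i.v. on indicated days in 0.1% Solutol HS 15/5% mannitol/WFI. Caliper volume was (w2 × l)/2, reported as group mean ± SEM.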

IMR-32 = assay: Antitumor activity against human IMR32 cells xenografted in CrTac:NCr-Foxn1nu mouse assessed as tumor regression at […], iv measured up to 20 days; assay type: functional
[19] = Drug uptake in tumor of CrTac:NCr-Foxn1nu mouse xenografted with human NCI-H69 cells assessed as DM1 level at 1 mg/kg, iv measured after 24 hrs by LC-MS/MS analysis relative to DM1 alone; assay type: ADME, organism-based, Neoplasm; conditions: in vivo
Summary of the method: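 NCI-H69 subcutaneous tumors of 250-600 mm3 in nude mice, groups of 3, dosed i.v. Free DM1 was given in 10% propylene glycol/WFI, conjugates in 10% propylene glycol/5 mM citrate pH 4. Tumors were excised at 24 h and homogenized 1:4 (w/v) in 0.1 M ammonium bicarbonate pH 8.0. Homogenate was reduced with TCEP in acetonitrile (15 min, 37 °C), capped with 0.2 M NEM (15 min, 37 °C), and DM1-NEM quantified by LC-MS/MS against standards in blank tumor homogenate. Values were normalized to DM1 dose.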

NCI-H69 [20] = assay: Antitumor activity against human NCI-H69 cells xenografted in CrTac:NCr-Foxn1nu mouse assessed as tumor regression at 1.3 mg/kg, iv measured up to 40 days; assay type: functional, organism-based; summary of the method: as §1
[21] = target: T1, Somatostatin receptor type 2; assay: Agonist activity at SSTR2 (unknown origin) assessed as effect on calcium flux incubated for 180 secs by FLIPR assay; assay type: functional
[22] = target: T1, Somatostatin receptor type 2; assay: Antagonist activity at SSTR2 (unknown origin) assessed as effect on agonist-induced calcium flux incubated for 180 secs by FLIPR assay; assay type: functional
[23] = target: T2, Somatostatin receptor type 5; assay: Agonist activity at SSTR5 (unknown origin) assessed as effect on calcium flux incubated for 180 secs by FLIPR assay; assay type: functional
[24] = target: T2, Somatostatin receptor type 5; assay: Antagonist activity at SSTR5 (unknown origin) assessed as effect on agonist-induced calcium flux incubated for 180 secs by FLIPR assay; assay type: functional

T2 sequence (P35346 whole entry): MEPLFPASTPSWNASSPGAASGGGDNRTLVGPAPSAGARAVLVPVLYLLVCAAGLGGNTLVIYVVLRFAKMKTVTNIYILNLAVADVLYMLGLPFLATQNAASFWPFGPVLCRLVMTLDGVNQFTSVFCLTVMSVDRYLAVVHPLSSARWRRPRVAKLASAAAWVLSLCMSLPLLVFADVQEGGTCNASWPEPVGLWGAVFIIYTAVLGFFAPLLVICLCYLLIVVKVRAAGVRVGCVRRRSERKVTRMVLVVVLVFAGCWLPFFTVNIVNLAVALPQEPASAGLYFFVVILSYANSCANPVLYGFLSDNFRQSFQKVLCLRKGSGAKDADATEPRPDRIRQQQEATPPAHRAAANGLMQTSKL
T1 sequence (P30874 whole entry): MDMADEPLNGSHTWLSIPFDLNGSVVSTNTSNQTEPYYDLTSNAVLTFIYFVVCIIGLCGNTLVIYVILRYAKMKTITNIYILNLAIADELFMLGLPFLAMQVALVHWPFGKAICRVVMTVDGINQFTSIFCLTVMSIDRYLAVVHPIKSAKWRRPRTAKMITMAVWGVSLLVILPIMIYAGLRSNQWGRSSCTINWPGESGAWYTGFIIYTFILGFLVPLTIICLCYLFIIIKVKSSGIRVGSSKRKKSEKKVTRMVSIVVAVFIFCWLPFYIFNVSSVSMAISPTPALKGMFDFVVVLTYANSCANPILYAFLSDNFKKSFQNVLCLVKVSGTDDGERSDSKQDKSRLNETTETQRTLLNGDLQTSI
Chain of Somatostatin receptor type 1 (P30872 whole entry): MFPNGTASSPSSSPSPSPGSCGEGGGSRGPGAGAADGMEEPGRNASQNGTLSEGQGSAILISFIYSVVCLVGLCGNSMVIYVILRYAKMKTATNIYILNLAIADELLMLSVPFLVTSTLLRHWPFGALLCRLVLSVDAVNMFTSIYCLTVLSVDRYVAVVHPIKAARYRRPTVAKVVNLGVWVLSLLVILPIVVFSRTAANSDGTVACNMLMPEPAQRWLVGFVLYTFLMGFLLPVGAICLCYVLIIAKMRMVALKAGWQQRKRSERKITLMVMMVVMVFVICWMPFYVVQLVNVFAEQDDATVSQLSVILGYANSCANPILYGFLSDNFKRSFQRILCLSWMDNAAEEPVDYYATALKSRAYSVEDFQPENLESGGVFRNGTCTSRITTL
Chain of Somatostatin receptor type 4 (P31391 whole entry): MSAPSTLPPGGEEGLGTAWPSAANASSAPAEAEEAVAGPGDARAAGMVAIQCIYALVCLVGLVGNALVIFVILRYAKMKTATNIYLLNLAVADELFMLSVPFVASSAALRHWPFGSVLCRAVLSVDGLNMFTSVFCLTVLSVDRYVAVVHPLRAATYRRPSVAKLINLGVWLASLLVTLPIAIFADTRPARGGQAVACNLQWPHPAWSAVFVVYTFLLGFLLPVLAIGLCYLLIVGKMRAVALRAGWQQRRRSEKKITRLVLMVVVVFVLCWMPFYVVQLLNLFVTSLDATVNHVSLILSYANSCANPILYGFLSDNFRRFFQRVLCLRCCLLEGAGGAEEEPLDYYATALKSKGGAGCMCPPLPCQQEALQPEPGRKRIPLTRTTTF
Chain of Somatostatin receptor type 3 (P32745 whole entry): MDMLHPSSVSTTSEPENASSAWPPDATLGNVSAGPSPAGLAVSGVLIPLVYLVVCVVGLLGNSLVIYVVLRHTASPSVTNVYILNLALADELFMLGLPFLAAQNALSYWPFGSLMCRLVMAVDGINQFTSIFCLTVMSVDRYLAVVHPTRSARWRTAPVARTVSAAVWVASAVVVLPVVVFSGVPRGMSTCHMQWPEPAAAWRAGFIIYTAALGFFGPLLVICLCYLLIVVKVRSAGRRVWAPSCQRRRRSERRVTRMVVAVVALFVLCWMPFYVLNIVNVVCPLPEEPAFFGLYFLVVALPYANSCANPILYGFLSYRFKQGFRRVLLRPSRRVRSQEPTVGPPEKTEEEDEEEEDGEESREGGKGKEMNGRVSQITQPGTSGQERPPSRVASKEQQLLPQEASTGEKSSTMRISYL

Structure (SMILES) | Ki [1] [nM] | IC50 (NCI-H524 [2]) [nM] | IC50 (NCI-H524 [3]) [nM] | EC50 [5] [nM] | half-life at 1000 µM [6] [h] | half-life [7] [h] | Cmax [8] [nM] | AUC(0-t) at 6 h [9] [µM·h] | clearance [10] [mL/min/kg] | Activity (NCI-H69 [11]) [%] | Activity [12] | Drug uptake [19] | other results
COc1cc2cc(c1Cl)N(C)C(=O)C[C@H](OC(=O)[C@H](C)N(C)C(=O)CCSSC[C@H](NC(=O)[C@@H]1CSSC[C@H](NC(=O)[C@H](N)Cc3ccccc3)C(=O)N[C@@H](Cc3ccc(O)cc3)C(=O)N[C@H](Cc3c[nH]c4ccccc34)C(=O)N[C@@H](CCCCNC(=O)NCCCCCCN)C(=O)N[C@@H]([C@@H](C)O)C(=O)N1)C(N)=O)[C@@]1(C)O[C@H]1[C@H](C)[C@@H]1C[C@@](O)(NC(=O)O1)[C@H](OC)/C=C/C=C(\C)C2 | 3350 | 581 | 644 | – | – | – | – | – | – | – | – | – | Activity (NCI-H69 [4]): inactive
COc1cc2cc(c1Cl)N(C)C(=O)C[C@H](OC(=O)[C@H](C)N(C)C(=O)CCSSC[C@H](NC(=O)[C@@H]1CSSC[C@H](NC(=O)[C@H](N)Cc3ccccc3)C(=O)N[C@@H](Cc3ccc(O)cc3)C(=O)N[C@H](Cc3c[nH]c4ccccc34)C(=O)N[C@@H](CCCCN)C(=O)N[C@@H]([C@@H](C)O)C(=O)N1)C(N)=O)[C@@]1(C)O[C@H]1[C@H](C)[C@@H]1C[C@@](O)(NC(=O)O1)[C@H](OC)/C=C/C=C(\C)C2 | 0.022 | 10 | 910 | 1 | 0.167 | 2.33 | 708 | 0.47 | 1.66 | 100 | Non-Toxic | Active | Kd [13]: 310 nM; Kd [14]: 19.8 nM; Kd [15]: 5480 nM; Kd [16]: 9.6 nM; Papp A→B [17]: 0.018 ×10⁻⁶ cm/s; Activity [18]: 100%; Activity (IMR-32): 100%; Activity (NCI-H69 [20]): Active; Activity [21]: Active; Activity [22]: Active; Activity [23]: Active; Activity [24]: Active
CO[C@H]1C(=O)[C@]2(C)[C@@H](OC)C[C@H]3OC[C@@]3(OC(C)=O)[C@H]2[C@H](OC(=O)c2ccccc2)[C@]2(O)C[C@H](OC(=O)[C@H](OC(=O)OCCSSC[C@H](NC(=O)[C@@H]3CSSC[C@H](NC(=O)[C@H](N)Cc4ccccc4)C(=O)N[C@@H](Cc4ccc(O)cc4)C(=O)N[C@H](Cc4c[nH]c5ccccc45)C(=O)N[C@@H](CCCCN)C(=O)N[C@@H]([C@@H](C)O)C(=O)N3)C(N)=O)[C@@H](NC(=O)OC(C)(C)C)c3ccccc3)C(C)=C1C2(C)C | 0.97 | 7 | 14 | 11 | – | – | – | – | – | – | – | – | –
COc1cc2cc(c1Cl)N(C)C(=O)C[C@H](OC(=O)[C@H](C)N(C)C(=O)CCSSC(C)(C)[C@H](NC(=O)[C@@H]1CSSC[C@H](NC(=O)[C@H](N)Cc3ccccc3)C(=O)N[C@@H](Cc3ccc(O)cc3)C(=O)N[C@H](Cc3c[nH]c4ccccc34)C(=O)N[C@@H](CCCCN)C(=O)N[C@@H]([C@@H](C)O)C(=O)N1)C(N)=O)[C@@]1(C)O[C@H]1[C@H](C)[C@@H]1C[C@@](O)(NC(=O)O1)[C@H](OC)/C=C/C=C(\C)C2 | 0.015 | 8 | 1040 | – | 0.947 | 1.38 | 867 | 0.769 | 1.09 | 100 | Non-Toxic | – | –
COc1cc2cc(c1Cl)N(C)C(=O)C[C@H](OC(=O)[C@H](C)N(C)C(=O)CCSSCCCN[C@H](Cc1ccccc1)C(=O)N[C@H]1CSSC[C@@H](C(=O)N[C@@H](Cc3c[nH]c4ccccc34)C(N)=O)NC(=O)[C@H](C(C)C)NC(=O)[C@H](CCCCN)NC(=O)[C@@H](Cc3c[nH]c4ccccc34)NC(=O)[C@H](Cc3ccc(O)cc3)NC1=O)[C@@]1(C)O[C@H]1[C@H](C)[C@@H]1C[C@@](O)(NC(=O)O1)[C@H](OC)/C=C/C=C(\C)C2 | 0.19 | 22 | 115 | – | – | – | – | – | – | – | – | Active | –
